OX1R antag-1 – blocks the human orexin 1 receptor; inhibition, % at 5 µM; hit rate 0.43% among 330,000; CHO/OX1R cells, Fluo-8 calcium fluorescence, orexin A; O43613;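 active = inhibition above its plate's threshold, mean inhibition of all tested compounds on the plate plus 3 SD, cut at about 37% in these data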
GalR3 antag – human GalR3 antagonism | HEK293 GalR3-CNG cAMP membrane potential fluorescence; galR3 body fused to GalR1 C-terminus | inhibition, % at 3 µM | hit rate 0.44% among 360,000 | AID 651719;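 active = inhibition above the screen-wide average plus 3 SD, cut at about 13% in these data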;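 note: forskolin and galanin both at EC90 stimulate the cells; cAMP rise reported by CNG channel membrane potential dye signal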
Target sequence (O60755 1-299 limits assumed): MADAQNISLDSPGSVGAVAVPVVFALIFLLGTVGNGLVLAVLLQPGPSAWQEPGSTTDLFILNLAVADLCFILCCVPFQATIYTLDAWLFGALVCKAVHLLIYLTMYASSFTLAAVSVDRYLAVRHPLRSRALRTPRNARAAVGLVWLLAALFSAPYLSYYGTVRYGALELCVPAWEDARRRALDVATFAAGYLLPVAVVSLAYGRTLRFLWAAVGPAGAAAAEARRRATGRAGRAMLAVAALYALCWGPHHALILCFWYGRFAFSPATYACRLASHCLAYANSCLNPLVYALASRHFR
TAAR1 agonist – human TAAR1 agonism; Q96RJ0; hit rate 0.99% among 360,000; CHO RD-HGA16 TAAR1, Fluo-8 calcium fluorescence; vehicle wells 0%, saturating PEA agonist 100%; activation, % at 3 µM; AID 624467;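 active = activation above the mean activation of all test compounds in the run plus 3 SD, cut at about 38% in these data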
Target sequence (Q96RJ0 whole entry, looked up): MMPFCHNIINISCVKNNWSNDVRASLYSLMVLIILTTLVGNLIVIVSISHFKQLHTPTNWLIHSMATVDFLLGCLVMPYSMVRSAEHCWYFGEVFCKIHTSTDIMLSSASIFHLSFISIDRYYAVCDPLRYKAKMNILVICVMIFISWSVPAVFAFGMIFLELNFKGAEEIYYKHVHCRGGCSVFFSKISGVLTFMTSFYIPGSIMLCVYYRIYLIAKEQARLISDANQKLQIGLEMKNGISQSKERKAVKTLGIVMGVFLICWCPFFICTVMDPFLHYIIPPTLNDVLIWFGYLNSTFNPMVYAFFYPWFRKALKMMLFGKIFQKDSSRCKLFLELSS
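System: CHO-derived RD-HGA16 cells with stable Gα16 and human TAAR1. Times: 17-24 h plating, Fluo-8 75 min 37 °C, 30 min RT. Measured by: calcium-sensitive Fluo-8 signal, excitation 470-495, emission 515-575 nm. Read-out basis: % activation relative to PEA EC100 response. Control set: DMSO and PEA EC100. Repeats: no replicates (n 1).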
CHO parental Ca – counter-screen for OX1R antagonists: effect in parental CHO cells; parental CHO-K1, ATP-induced calcium, Fluo-8 fluorescence; inhibition, % at 5.6 µM; hit rate 0.63% among 330,000;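 active = inhibition above that plate's mean sample inhibition plus 3 SD, cut at about 26% in these data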
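Test system: parental CHO cells; detection: calcium-sensitive Fluo-8 fluorescence; evaluation: percent inhibition of calcium signal; also added: ATP as calcium-mobilizing challenge; repeats: one well per compound; control set: ATP-challenged DMSO wells low, unchallenged DMSO wells high; compound: single nominal dose of 5.6 µM per compound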
TAAR1 antagonist – antagonists of human TAAR1; AID 624466; Q96RJ0; CHO RD-HGA16 TAAR1, Fluo-8 calcium fluorescence, antagonist; inhibition, % at 3 µM; hit rate 1.5% among 360,000;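 active = inhibition above a per-plate cutoff, the mean inhibition of test compounds on that plate plus 3 SD, cut at about 49% in these data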
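Assay system: RD-HGA16 CHO cells with stable hTAAR1 and Gα16 / Reagent: EC80 β-phenethylamine stimulus / Doses: 3 µM, single point / Timing: dye loading 75 min at 37 °C, then 30 min room temperature / Measured by: Fluo-8 intracellular calcium dye fluorescence, real-time kinetic reads / Controls: vehicle wells and EC80 agonist wells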
OX1R antag-2 – blocks the human orexin 1 receptor; O43613; OX1R-expressing cells, FRET antagonist read-out; inhibition, % at 6.6 µM; hit rate 1.8% among 330,000; AID 485270; in the data active = inhibition mostly above about 38%, no sharp cut-off; inactive = mostly below about 40%
OX1R Ca confirm – confirmation of human orexin 1 receptor antagonists | shares compounds with OX1R antag-1 | CHO/OX1R cells, orexin A calcium Fluo-8 fluorescence | inhibition, % at 5 µM | hit rate 38% among 1,100 | AID 492963; in the data active = inhibition above about 29%
CHO Ca counter – signal in parental CHO cells, OX1R antagonist counter-screen | shares compounds with OX1R antag-1 | inhibition, % at 5.6 µM | AID 492965 | hit rate 9.3% among 1,100 | parental CHO-K1, ATP-induced calcium, Fluo-8 fluorescence;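 active = inhibition above a per-plate limit, the mean inhibition of that plate's test compounds plus 3 SD, cut at about 25% in these data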
Hits are given with their value; n = inactive; x = no result given. Most compounds without a hit are left out; they make up all but 4.2% or so of the library.

SMILES	OX1R antag-1	GalR3 antag	TAAR1 agonist	CHO parental Ca	TAAR1 antagonist	OX1R antag-2	OX1R Ca confirm	CHO Ca counter
CCc1ccnc(NC(=O)NS(=O)(=O)c2ccc(C)cc2)c1	n	n	n	n	n	n	x	x
CC1CCN(C(=O)COC(=O)CCC(=O)c2ccc(F)cc2)CC1	n	n	n	n	n	n	x	x
Cc1ccc(CN2CCN(C(=O)C3CCCO3)CC2)cc1 (configuration not stated)	n	n	n	n	n	n	x	x
CC(C)=CCOc1c2ccoc2c(OCC=C(C)C)c2oc(=O)ccc12	54	n	n	n	n	n	n	53
O=c1c(/C=C(\O)c2ccccc2)nc2ccccc2n1-c1ccccc1	61	n	n	n	n	n	n	n
COc1ccc(C2=NCC(CSc3nnc(-c4ccc5c(c4)OCO5)o3)S2)cc1 (configuration not stated)	47	n	n	n	50	n	n	n
O=[N+]([O-])c1c(NCCO)cc(N2CCCCCC2)c2nonc12	n	n	n	n	n	n	x	x
NS(=O)(=O)c1ccc(CCNc2ccn3nc(-c4ccccc4)cc3n2)cc1	x	n	n	x	n	x	x	x
CCc1ccc(NC(=O)[C@@H](NC(=O)[C@@H]2Cc3ccccc3CN2)C(C)CC)cc1 (some centres not stated)	77	n	n	n	n	n	n	n
CC(=O)Nc1ccc(NC(=O)CC(c2ccccc2)c2ccccc2)cc1	n	n	n	n	n	n	x	x
O=C(NC1CC(=O)N(c2ccc3c(c2)OCCO3)C1)N1CCC(O)CC1 (configuration not stated)	n	n	n	n	n	n	x	x
O=C(NS(=O)(=O)c1ccc2ccc(S(=O)(=O)NCCSc3ccccc3)cc2c1)c1cccc2ccccc12	x	n	n	x	n	x	x	x
O=C(/C=C/c1ccccc1O)c1ccco1	n	n	n	n	n	n	x	x
COc1cccc(-c2nc(CS(=O)(=O)CC(=O)Nc3c(C)cccc3C)c(C)o2)c1	n	x	n	n	n	n	x	x
CCCCCc1ccc(OCCCC[n+]2ccc(C)cc2)c(CCCCC)c1	40	n	n	n	n	n	n	n
Cc1oc2cc3oc(=O)c(CCC(=O)NCCCC(=O)O)c(C)c3cc2c1C	n	n	n	n	n	n	x	x
O=C1NC(=O)C(=Cc2ccccc2[N+](=O)[O-])S1	x	n	n	x	n	x	x	x
O=c1c2ccccc2oc2ccccc12	x	n	n	x	n	x	x	x
COc1ccc(N2CCN(C(=O)CSc3nc4ccccc4c(=O)[nH]3)CC2)cc1	n	n	n	n	n	n	x	x
Cc1ccc(NC(=O)CSCC(=O)Nc2ccccc2N2CCCC2)cc1	n	n	n	n	n	n	x	x
Cc1noc(C)c1COc1ccc(C(=O)OCC(=O)N2c3ccccc3NC(=O)C2(C)C)cc1	n	n	n	n	67	n	47	n
Cc1ccc(S(=O)(=O)c2ccc([N+](=O)[O-])cn2)cc1	n	n	n	n	n	n	x	x
CCN(CC(=O)Nc1cc(S(=O)(=O)N2CCOCC2)ccc1Cl)Cc1ccccc1	55	n	n	n	n	n	n	n
O=C(CCS(=O)(=O)c1cccs1)Nc1ccc(C(=O)NCc2cccs2)cc1	n	n	n	n	n	n	x	x
Cc1cccc(CC(Cc2nc3ccccc3[nH]2)c2nc3ccccc3[nH]2)c1 (configuration not stated)	n	n	n	n	52	n	n	n
SMILES	OX1R antag-1	GalR3 antag	TAAR1 agonist	CHO parental Ca	TAAR1 antagonist	OX1R antag-2	OX1R Ca confirm	CHO Ca counter
COc1ccc(/C=C2/C(=O)ON=C2C)cc1Cl	n	n	n	n	n	n	x	x
C=C(C)C(=O)NC1=NN(c2ccccc2)C(=O)C1	n	n	n	n	n	n	x	x
CC(C)NC(=O)C1CCN(C2CCN(CC3CC=CCC3)CC2)CC1 (configuration not stated)	76	n	n	n	n	n	n	n
Cc1ccccc1NS(=O)(=O)c1cc(C(=O)NCCSC2CCCCC2)ccc1C	60	n	n	n	n	n	n	n
O=C(CCN1CCN(c2ccccc2)CC1)NNC(=O)Cc1ccccc1Cl	n	n	n	n	n	n	x	x
CC(c1ccccc1)C(Cc1nc2ccccc2[nH]1)c1nc2ccccc2[nH]1 (configuration not stated)	45	x	x	n	x	n	n	n
O=C(CSc1ncc(-c2ccc(F)cc2)n1Cc1ccco1)Nc1nccs1	n	n	46	n	n	n	n	n
CC(C)NC(=O)N(C)C[C@H]1OCCCC[C@H](C)Oc2ccc(NC(=O)NC3CCCCC3)cc2C(=O)N([C@H](C)CO)C[C@@H]1C	x	n	n	x	n	x	x	x
CC(C)=CCC/C(C)=C/CNC(=O)C[C@H]1C[C@H](C(=O)N2CCCCC2)[C@@]2(C)c3[nH]c4cc(CCC(=O)N(C)C)ccc4c3CCN2C1=O	49	x	x	n	x	n	n	n
Cc1ccc(S(=O)(=O)N2[C@@H](c3ccccc3)C(C(=O)O)=CC[C@H]2c2ccc(C(C)C)cc2)cc1	n	n	n	n	n	n	x	x
COc1cccc(-c2sc3ccc(OC)cc3c2-c2ccc(OCCN(C)C)cc2)c1	59	n	n	n	51	n	37	n
O=C(COC(=O)c1ccc([N+](=O)[O-])o1)c1ccccc1	n	n	n	n	n	n	x	x
CS(=O)(=O)c1cccc(C(=O)OCC(=O)c2ccc3c(c2)OCCO3)c1	x	n	n	x	n	x	x	x
CCOC(=O)c1cc2c(=O)n3ccccc3nc2n(CCCOC)c1=NC(=O)c1cccnc1	n	x	x	n	x	n	x	x
COc1ccc(-c2cn[nH]c2-c2ccc(OCC(=O)NN)cc2O)cc1OC	n	n	n	n	n	n	x	x
COc1cccc(C(=O)Nc2cc(=O)n(C)c(=O)n2C)c1	n	n	n	n	n	n	x	x
COc1cccc(NC(=O)CCNS(=O)(=O)c2cccc3nonc23)c1	n	n	n	n	n	n	x	x
COc1cccc(CCC(=O)Nc2cc3c(cc2C(=O)O)OCCCO3)c1OC	n	n	n	n	n	n	x	x
O=C(Nc1ccc2nc3n(c(=O)c2c1)CCCCC3)c1cc([N+](=O)[O-])ccc1F	n	n	n	n	n	n	x	x
Cc1noc(/C=C/c2ccc(-c3ccccc3Cl)o2)c1[N+](=O)[O-]	n	x	x	n	x	n	74	43
OCC1(Cc2ccc(Cl)cc2)CCN(CCCc2ccccc2)CC1	n	n	n	n	n	n	x	x
CC(C)=CCOc1c2ccoc2cc2oc(=O)ccc12	n	n	n	n	n	n	x	x

Screens: PubChem, The Scripps Research Institute Molecular Screening Center
